The target of assay [1] is T1, Monoacylglycerol lipase ABHD6 (Mus musculus, UniProt Q8R2Y0).
T1 sequence (Q8R2Y0 whole entry): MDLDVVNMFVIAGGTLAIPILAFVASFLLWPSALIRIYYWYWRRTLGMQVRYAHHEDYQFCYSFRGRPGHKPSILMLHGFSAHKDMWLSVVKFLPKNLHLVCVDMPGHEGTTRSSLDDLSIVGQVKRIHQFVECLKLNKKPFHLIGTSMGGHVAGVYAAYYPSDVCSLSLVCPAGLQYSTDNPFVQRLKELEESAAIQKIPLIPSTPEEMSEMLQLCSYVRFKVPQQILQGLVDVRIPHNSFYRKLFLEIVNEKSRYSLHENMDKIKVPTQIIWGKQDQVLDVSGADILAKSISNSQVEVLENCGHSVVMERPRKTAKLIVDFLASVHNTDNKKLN
The assay can be described thus: Inhibition of recombinant mouse ABHD6 expressed in HEK293T using 2-arachidonoylglycerol preincubated for 30 mins followed by substrate addition measured after 30 mins by LC-MS analysis.

Another assay deals with Mus musculus. Description: In vivo inhibition of ABHD6 in C57Bl/6 mouse liver at 0.1 mg/kg, ip after 4 hrs by HT-10-labelled gel-based competitive ABPP assay. It is filed as functional. The settings on record: C57Bl/6, Liver, route intraperitoneal. A digest of the protocol:
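C57Bl/6 mice dosed i.p. (18:1:1 v/v/v saline/ethanol/PEG40, 10 μL g⁻¹) across 0.1–1 mg kg⁻¹; after 4 hr, anesthetized with isoflurane, euthanized, liver membrane fraction isolated (Dounce homogenization in PBS pH 7.5, 1,400 × g then 100,000 × g spin). Proteome labeled with HT-01 (1 μM, 30 min, 37 °C), SDS-PAGE, in-gel fluorescence; ABHD6 activity versus vehicle.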

Assay [2] addresses T2, Platelet-activating factor acetylhydrolase IB subunit alpha2 (Mus musculus) (UniProt Q61206).
T2 sequence (whole entry): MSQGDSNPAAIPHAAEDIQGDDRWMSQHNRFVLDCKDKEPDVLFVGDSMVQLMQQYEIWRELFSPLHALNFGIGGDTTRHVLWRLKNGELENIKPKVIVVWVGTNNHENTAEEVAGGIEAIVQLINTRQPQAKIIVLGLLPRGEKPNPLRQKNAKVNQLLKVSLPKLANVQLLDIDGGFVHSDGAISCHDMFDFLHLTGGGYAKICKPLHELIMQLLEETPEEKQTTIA
Conditions: Neuro2a, 3 nM.

In assay [3] the target is T3, Lon protease homolog, mitochondrial (Mus musculus) (UniProt Q8CGK3).
T3 sequence (whole entry): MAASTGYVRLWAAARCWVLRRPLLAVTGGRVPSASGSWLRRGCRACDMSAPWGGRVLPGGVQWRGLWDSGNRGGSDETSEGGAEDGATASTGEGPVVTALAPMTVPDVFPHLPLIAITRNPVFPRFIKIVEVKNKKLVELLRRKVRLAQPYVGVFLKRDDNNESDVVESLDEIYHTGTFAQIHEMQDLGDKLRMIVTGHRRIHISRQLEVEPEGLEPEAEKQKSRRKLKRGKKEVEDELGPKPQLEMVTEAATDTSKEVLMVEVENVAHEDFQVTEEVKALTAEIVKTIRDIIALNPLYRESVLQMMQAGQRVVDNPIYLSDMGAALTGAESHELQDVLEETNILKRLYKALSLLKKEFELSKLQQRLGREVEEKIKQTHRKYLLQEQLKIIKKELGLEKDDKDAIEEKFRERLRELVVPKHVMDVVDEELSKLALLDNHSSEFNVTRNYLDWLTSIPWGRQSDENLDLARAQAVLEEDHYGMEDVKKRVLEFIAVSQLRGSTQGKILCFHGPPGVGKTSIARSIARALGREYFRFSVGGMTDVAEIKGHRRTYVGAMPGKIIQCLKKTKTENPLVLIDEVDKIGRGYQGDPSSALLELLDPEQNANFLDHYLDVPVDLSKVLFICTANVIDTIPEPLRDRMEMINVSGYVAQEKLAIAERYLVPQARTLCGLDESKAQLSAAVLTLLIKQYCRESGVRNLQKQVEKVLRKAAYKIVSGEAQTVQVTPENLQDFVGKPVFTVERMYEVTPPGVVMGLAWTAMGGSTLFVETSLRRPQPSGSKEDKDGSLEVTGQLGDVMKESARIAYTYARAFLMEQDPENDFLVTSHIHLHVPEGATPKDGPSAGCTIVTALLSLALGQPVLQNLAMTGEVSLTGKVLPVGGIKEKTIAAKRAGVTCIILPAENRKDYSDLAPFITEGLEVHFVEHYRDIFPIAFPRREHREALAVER
The settings on record: Neuro2a, 3 nM.

Assay [4] deals with Patatin-like phospholipase domain-containing protein 7 (Mus musculus) (UniProt A2AJ88). The settings on record: Neuro2a, 3 nM.
Assay [5] has as its target T4, Lysosomal Pro-X carboxypeptidase (Mus musculus) (UniProt Q7TMR0).
T4 sequence (whole entry): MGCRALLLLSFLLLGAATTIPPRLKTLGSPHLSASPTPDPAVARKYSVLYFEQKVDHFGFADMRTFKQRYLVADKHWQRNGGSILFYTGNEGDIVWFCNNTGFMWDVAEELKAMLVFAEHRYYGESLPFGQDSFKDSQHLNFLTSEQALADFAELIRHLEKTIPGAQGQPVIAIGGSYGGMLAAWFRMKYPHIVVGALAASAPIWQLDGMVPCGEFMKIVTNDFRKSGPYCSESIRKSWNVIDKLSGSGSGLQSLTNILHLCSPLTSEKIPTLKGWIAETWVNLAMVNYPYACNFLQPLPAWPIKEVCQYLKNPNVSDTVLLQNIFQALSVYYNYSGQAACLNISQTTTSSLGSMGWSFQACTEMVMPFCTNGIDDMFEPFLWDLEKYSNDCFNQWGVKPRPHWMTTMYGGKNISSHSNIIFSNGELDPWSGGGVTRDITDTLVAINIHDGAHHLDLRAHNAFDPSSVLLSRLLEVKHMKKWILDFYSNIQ
Conditions: Neuro2a, 3 nM.

The target in assay [6] is T5, Presenilin-associated rhomboid-like protein, mitochondrial (Mus musculus) (UniProt Q5XJY4).
T5 sequence (whole entry): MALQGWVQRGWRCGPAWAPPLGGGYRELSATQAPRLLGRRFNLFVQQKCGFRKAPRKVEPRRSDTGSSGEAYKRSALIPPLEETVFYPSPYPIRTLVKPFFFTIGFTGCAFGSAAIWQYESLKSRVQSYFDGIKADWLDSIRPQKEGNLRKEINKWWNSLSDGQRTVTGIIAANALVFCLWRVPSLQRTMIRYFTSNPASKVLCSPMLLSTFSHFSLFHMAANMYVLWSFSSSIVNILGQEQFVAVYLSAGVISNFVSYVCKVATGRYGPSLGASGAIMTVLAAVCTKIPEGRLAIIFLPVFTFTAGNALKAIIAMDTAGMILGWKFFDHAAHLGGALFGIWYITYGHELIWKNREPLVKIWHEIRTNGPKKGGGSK
The settings on record: Neuro2a, 3 nM.

Patatin-like phospholipase domain-containing protein 7 (Mus musculus), sequence (A2AJ88 whole entry, the tested form may be a part): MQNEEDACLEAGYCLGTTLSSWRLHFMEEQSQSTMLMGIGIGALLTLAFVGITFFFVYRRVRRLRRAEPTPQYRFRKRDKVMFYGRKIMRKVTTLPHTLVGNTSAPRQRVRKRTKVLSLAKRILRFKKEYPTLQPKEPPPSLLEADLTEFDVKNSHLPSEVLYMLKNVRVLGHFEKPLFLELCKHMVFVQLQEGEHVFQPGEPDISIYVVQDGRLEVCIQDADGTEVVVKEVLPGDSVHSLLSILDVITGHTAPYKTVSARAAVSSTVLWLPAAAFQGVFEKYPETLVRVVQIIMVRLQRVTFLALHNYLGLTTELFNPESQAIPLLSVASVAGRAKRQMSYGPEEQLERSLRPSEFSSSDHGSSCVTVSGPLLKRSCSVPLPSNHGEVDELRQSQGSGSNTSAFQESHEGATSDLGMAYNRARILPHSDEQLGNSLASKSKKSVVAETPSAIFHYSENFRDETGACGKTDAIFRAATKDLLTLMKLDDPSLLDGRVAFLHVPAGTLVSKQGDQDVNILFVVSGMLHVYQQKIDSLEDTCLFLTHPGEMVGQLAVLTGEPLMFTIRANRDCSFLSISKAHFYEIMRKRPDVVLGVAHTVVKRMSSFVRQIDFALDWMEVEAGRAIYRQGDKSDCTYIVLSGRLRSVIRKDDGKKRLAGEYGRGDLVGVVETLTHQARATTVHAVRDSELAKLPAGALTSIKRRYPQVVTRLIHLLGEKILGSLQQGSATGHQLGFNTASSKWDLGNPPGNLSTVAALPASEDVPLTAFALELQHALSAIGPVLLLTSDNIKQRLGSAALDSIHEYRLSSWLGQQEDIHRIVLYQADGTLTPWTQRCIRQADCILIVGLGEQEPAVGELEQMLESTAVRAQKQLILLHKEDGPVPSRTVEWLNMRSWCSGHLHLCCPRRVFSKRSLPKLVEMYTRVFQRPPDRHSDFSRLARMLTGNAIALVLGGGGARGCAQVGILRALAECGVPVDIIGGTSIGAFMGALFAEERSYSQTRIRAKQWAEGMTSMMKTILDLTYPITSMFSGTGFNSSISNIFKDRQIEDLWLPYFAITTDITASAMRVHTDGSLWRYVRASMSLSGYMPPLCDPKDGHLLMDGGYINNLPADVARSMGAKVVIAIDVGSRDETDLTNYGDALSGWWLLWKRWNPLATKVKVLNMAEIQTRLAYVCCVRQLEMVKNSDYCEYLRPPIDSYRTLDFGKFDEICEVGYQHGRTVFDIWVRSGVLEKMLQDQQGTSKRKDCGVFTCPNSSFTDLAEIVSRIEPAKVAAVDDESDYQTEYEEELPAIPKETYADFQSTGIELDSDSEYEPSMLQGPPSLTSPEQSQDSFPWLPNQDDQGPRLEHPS

The IC50 is the concentration that gives 50% inhibition. What is called inhibition in vivo is how much of the control response was suppressed. A high value points to a response far below the control. By inhibition is commonly meant how much of the control response was suppressed. For `O=C(N1CCCCC1c1ccccc1)n1cc(-c2ccc(-c3cccc(CO)c3)cc2)nn1` (racemic), the 50% inhibitory concentration (IC50) in assay [1] (hek-293t) amounted to 15.1 nM. This compound had an inhibition in vivo at 0.1 mg/kg with Mus musculus of 80%. For the same compound, the inhibition in assay [2], in assay [3], in assay [4], in assay [5] and in assay [6] was below 50% each time.
Regarding `O=C(c1cccc(-c2ccc(-c3cn(C(=O)N4CCCCC4c4ccccc4)nn3)cc2)c1)N1CCCCC1` (racemic), in assay [1], the IC50 stood at 13.6 nM. The inhibition in assay [2], in assay [3], in assay [4], in assay [5] and in assay [6] was below 50% in each case.
For the compound `O=C(O)c1cccc(-c2ccc(-c3cn(C(=O)N4CCCCC4Cc4ccccc4)nn3)cc2)c1` (racemic), the inhibition in vivo at 0.1 mg/kg in the assay on Mus musculus turned out to be 80%. In addition, the inhibition in assay [2], in assay [3], in assay [4], in assay [5] and in assay [6] was below 50% in each case.
